Measured values as given in ChEMBL document CHEMBL1122125, “Synthesis and in vivo antitumor activity of potential 5-fluorouracil prodrugs” (1982).

How the values were obtained:
Type in all cases: functional
[1] = system: L1210; experiment: Evaluated for cytotoxicity against L1210 mouse leukemia cells; settings: read-out: ID50 (the source's name)
Outline: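 L1210 murine leukemia cells in Eagle's minimal essential medium with 15% fetal calf serum, streptomycin (100 μg/mL), penicillin (100 units/mL) and 0.05 mM 2-mercaptoethanol. Cells counted by Coulter counter after 48 h exposure. ID50 is the 50% growth-inhibitory dose. Triplicate assays, standard deviation ±10%.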

[2] = system: Mus musculus; experiment: Antitumor activity was determined for survival range of mice against P-388 leukemia in mice at a dose of 16 mg/kg
Outline: (§1)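 Male B6D2F1J mice implanted ip with 10⁶ P-388 cells on day 0; test agents given ip on days 1–4 (qd × 4) in sterile saline, or in 10% Tween 80 for the lipophilic thioether. Groups of 5 treated mice, with 10–17 untreated controls per experiment. Mice weighed on days 1 and 7 to give the 7-day weight change in g and %. Survival recorded in days as median and range.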

[3] = system: Mus musculus; experiment: Antitumor activity was determined for 7-day average percent weight change against P-388 leukemia in mice at a dose of 32 mg/kg
Outline: (§2)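 Male B6D2F1J mice given 10⁶ P-388 cells ip on day 0, then treated ip once daily on days 1-4 (qd × 4), 5 mice per dose group. Compounds dosed in sterile saline, except one lipophilic thioether given in 10% Tween 80. Mice weighed on days 1 and 7; mean weight per mouse on day 1 and 7-day weight change reported in g and as percent.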

[4] = system: Mus musculus; experiment: Antitumor activity was determined for median survival of mice against P-388 leukemia in mice at a dose of 8 mg/kg; outline: as §1
[5] = system: Mus musculus; experiment: Percent increase in life span against P-388 leukemia in mice was determined at a dose of 16 mg/kg; settings: P388
Outline: (§3)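 Male B6D2F1J mice, 5 per dose group, received 10⁶ P-388 cells ip on day 0. Dosing was ip qd × 4 on days 1-4 in sterile saline, or 10% Tween 80 for the butyl thioether. Median survival times of treated (T) and untreated control (C, 10-17 mice) groups were compared: %ILS = [(T/C) − 1]100. Weights taken on days 1 and 7.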

[6] = system: Mus musculus; experiment: Antitumor activity was determined for median survival of mice against P-388 leukemia in mice at a dose of 32 mg/kg; outline: as §1
[7] = system: Mus musculus; experiment: Antitumor activity was determined for 7-day average percent weight change against P-388 leukemia in mice at a dose of 16 mg/kg; outline: as §2
[8] = system: Mus musculus; experiment: Antitumor activity was determined for average weight on day 1 against P-388 leukemia in mice at a dose of 16 mg/kg; outline: as §2
[9] = system: Mus musculus; experiment: Antitumor activity was determined for average 7-day weight change against P-388 leukemia in mice at a dose of 32 mg/kg; outline: as §2
[10] = system: Mus musculus; experiment: Antitumor activity was determined for survival range of mice against P-388 leukemia in mice at a dose of 32 mg/kg; outline: as §1
[11] = system: Mus musculus; experiment: Antitumor activity was determined for average 7-day weight change against P-388 leukemia in mice at a dose of 8 mg/kg; outline: as §2
[12] = system: Mus musculus; experiment: Antitumor activity was determined for 7-day average percent weight change against P-388 leukemia in mice at a dose of 8 mg/kg; outline: as §2
[13] = system: Mus musculus; experiment: Antitumor activity was determined for average weight on day 1 against P-388 leukemia in mice at a dose of 8 mg/kg
Outline: (§4)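 Male B6D2F1J mice, groups of 5, inoculated ip with 10⁶ P-388 cells on day 0. Drug given ip on days 1-4 (qd × 4) in sterile saline, or in 10% Tween 80 for the poorly water-soluble thioether. Average weight per mouse recorded on day 1, with reweighing on day 7 for percent weight change. Untreated control groups had 10-17 animals per experiment.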

[14] = system: Mus musculus; experiment: Percent increase in life span against P-388 leukemia in mice was determined at a dose of 32 mg/kg; settings: P388; outline: as §3
[15] = system: Mus musculus; experiment: Antitumor activity was determined for average weight on day 1 against P-388 leukemia in mice at a dose of 32 mg/kg; outline: as §4
[16] = system: Mus musculus; experiment: Percent increase in life span against P-388 leukemia in mice was determined at a dose of 8 mg/kg; settings: P388; outline: as §3
[17] = system: Mus musculus; experiment: Antitumor activity was determined for median survival of mice against P-388 leukemia in mice at a dose of 16 mg/kg; outline: as §1
[18] = system: Mus musculus; experiment: Antitumor activity was determined for survival range of mice against P-388 leukemia in mice at a dose of 8 mg/kg
Outline: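 Male B6D2F1J mice, 5 per dose group, implanted ip with 10⁶ P-388 leukemia cells on day 0. Drug given ip daily on days 1-4 (qd × 4) in sterile saline, or in 10% Tween 80 for the butyl thioether. Survival range recorded in days. Untreated control groups had 10-17 animals per experiment. Mice weighed on days 1 and 7.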

[19] = system: Mus musculus; experiment: Antitumor activity was determined for average 7-day weight change against P-388 leukemia in mice at a dose of 16 mg/kg; outline: as §2

Row | SMILES | IC50 [1] [µM] | Survival range [2] | Weight change [3] [%] | Survival median [4] | ILS at 16 mg/kg [5] [%] | Survival median [6] | Weight change [7] [%] | Average weight [8] [g mouse-1] | Average weight [9] [g mouse-1] | Survival range [10] | Average weight [11] [g mouse-1] | Weight change [12] [%] | Average weight [13] [g mouse-1] | ILS at 32 mg/kg [14] [%] | Average weight [15] [g mouse-1] | ILS at 8 mg/kg [16] [%] | Survival median [17] | Survival range [18] | Average weight [19] [g mouse-1]
1 | CCOC(=O)[C@H]1OC(n2cc(F)c(=O)[nH]c2=O)[C@H](O)[C@@H]1O (stereo not given in full) | > 1000 | – | – | – | – | – | – | – | – | – | – | – | – | – | – | – | – | – | –
2 | NC[C@H]1OC(n2cc(F)c(=O)[nH]c2=O)[C@H](O)[C@@H]1O (stereo not given in full) | 38 | 10 | 12 | 12 | 0 | 13 | 16 | 26.4 | 3.2 | 11 | 5.8 | 23 | 25.6 | 8 | 26.8 | 0 | 12 | 11 | 4.4
